# Compounds with a hit are over-represented: about 3.1% of the library has one in this group of screens.
# KCNQ1 pot: potentiates or activates the human KCNQ1 potassium channel | P51787 | CHO-K1 KCNQ1, thallium flux FluxOR fluorescence; stronger effect = higher value | B-score at 10 µM | 0.35% of 310,000 active | AID 2648;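 active = fluorescence ratio B-score, a plate-corrected score, at least three library SD, with initial intensity B-score within 5 SD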
#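 Schedule – 37 °C overnight plating, 90-min dark dye load, 20-min compound pretreatment · System – stable KCNQ1 CHO-K1 line · Probe or stimulus – thallium- and potassium-containing depolarizing buffer · Measured by – kinetic FluxOR fluorescence, 10 s baseline plus 110 s post-stimulus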
# KCNK3 block: human KCNK3 channel inhibition, primary screen; 0.84% of 340,000 active; CHO-KCNK3 thallium flux, FluxOR fluorescence; stronger effect = lower value; O14649; AID 602410; B-score at 10 µM;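 active = B-score under library mean minus 4 SD, starting fluorescence ratio at most library mean plus 5 SD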;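 also: more negative B-score means stronger inhibition of thallium flux through KCNK3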
# KCNK9 inh: inhibitors of human KCNK9 two-pore domain potassium channel. Q9NPC2. HEK293 KCNK9, FluxOR thallium flux fluorescence; stronger effect = lower value. B-score at 10 µM. 1.2% of 310,000 active. AID 488922;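 active = ratio B-score over 3 SD below the library mean, with starting fluorescence within 5 SD of its mean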;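 also: negative B-score means less thallium flux so channel inhibition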
# hERG rescue: compounds protecting human hERG from proarrhythmic drug block; AID 1511; 0.51% of 310,000 active; CHO-hERG, FluxOR thallium flux, dofetilide IC70 present; Q12809; activation (rescue from dofetilide block), less the hit threshold, % at 10 µM;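 active = activation above the mean of controls blocked by dofetilide plus 5 SD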;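 also: thallium influx through hERG after potassium depolarization seen as dye fluorescence rise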
# KCNQ1 block: human KCNQ1 channel inhibition; CHO-K1 KCNQ1, FluxOR thallium flux fluorescence; stronger effect = higher value; B-score at 10 µM; 1.3% of 310,000 active; AID 2642;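 active = compounds whose thallium flux B-score, printed positive for inhibition, exceeds three library SD while starting fluorescence stays within three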;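 also: channel opened by potassium depolarization with thallium stimulus after 20 min compound exposure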
# Active calls of the source: *; i = inactive; / = no result shown.
SMILES,KCNQ1 pot,KCNK3 block,KCNK9 inh,hERG rescue,KCNQ1 block
O=C(CNC(c1ccccc1)c1ccccc1)Nc1ccccc1F,i,i,i,-10,i
O=C(Nc1cccc([N+](=O)[O-])c1)c1ccc2ccccc2c1O,i,i,i,-18,6*
CCN(CC)C(=O)c1ccccc1NC(=O)CN1C(=O)c2ccccc2S1(=O)=O,i,i,i,0,i
O=C(Nc1ccc2c(c1)OCO2)c1cc(-c2ccc(O)cc2)on1,i,i,i,-4,i
CN(C)c1ccc(NC(=O)Cn2ncn3c(cc4ccccc43)c2=O)cc1,i,i,i,8.9*,i
Cc1ccc([N+](=O)[O-])cc1NC(=O)C1CCCC1,i,i,i,5.0*,i
Cc1cc(OC(F)F)ccc1NC(=O)Nc1ccc([N+](=O)[O-])cc1,i,i,i,-11,6*
CCOC(=O)C1=C(COC(=O)C2CC(=O)N(CCc3ccccc3)C2)NC(=O)NC1C (stereo not drawn),/,i,/,/,/
O=C(NCc1nc2ccccc2[nH]1)C1=C[C@@H](C2CCCCC2)C[C@@H](OCc2ccc(CO)cc2)O1,i,i,i,-5,9*
CC(=O)Nc1sc(NC(=O)c2ccco2)nc1-c1cccs1,i,i,i,0,i
Cc1cc(-c2nnc(SCC(=O)Nc3ccc(Br)cc3F)n2N)n[nH]1,i,i,i,-6,i
COCCNC(=O)Cn1cnc2sc(C)c(S(=O)(=O)N3CCC(C)CC3)c2c1=O,i,i,i,-9,i
COc1ccccc1-c1cnnc(N/N=C/c2ccc(-c3cccc(Br)c3)o2)n1,i,i,-6.8*,-6,i
O=NN(CCc1ccncc1)c1ccc(OCc2ccccc2)cc1,i,-9.1*,i,-20,10*
CN(C(=O)/C(N=Nc1cccc(C(F)(F)F)c1)=C(\O)C(F)(F)F)c1ccccc1,i,i,i,-24,6*
O=C(NC(=S)Nc1nc2ccccc2s1)c1cccs1,54*,i,i,52*,i
O=C(CN1C(=O)c2cccc3cccc1c23)NC1CCCCC1,i,i,i,-1,i
